“Also recorded” adds a separate entry of the source.
Experiments:
[1] = system: SMN2 expression; experiment: SMN2-luciferase reporter assay; type: cell-based; settings: for activity in the luciferase reporter assay (in words): SAR statements in the text
Outline: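 Reporter cells carrying the SMN2-luciferase construct were exposed to test compound at 0.1–50 μM, with DMSO (0.1%) controls. Luciferase signal gave dose-response curves, from which EC50 and percent maximum increase in SMN2 expression were taken. Values are mean ± S.E.M.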

[2] = aqueous solubility; type: physicochemical
[3] = stability in mouse microsomes; type: in vitro ADME
[4] = system: SMN1-luciferase construct; experiment: SMN1-luciferase construct expression; type: cell-based
[5] = system: SMN-luciferase reporter transcripts; experiment: qRT-PCR analysis of SMN-luciferase reporter transcripts; type: cell-based; settings: 24 hours required for full activation
[6] = system: SMNΔ7 mice; experiment: preliminary efficacy study in SMNΔ7 mice; type: in vivo, mouse; settings: 20 mg/kg i.p. once daily from PND 2, compared to vehicle
[7] = system: SMN2 expression; settings: hit compounds from high-throughput screening; cited from earlier work

Structure (SMILES)	activity in the luciferase reporter assay (in words) [1]	EC50 [1] [µM]	other results
COc1ccc2c(c1OC)C(c1cc(Br)ccc1F)CC(=O)N2 (centres unmarked) [5a]	complete loss of activity	–	–
COc1cc2c(c(OC)c1)C(c1cc(Br)ccc1F)CC(=O)N2 (centres unmarked) [5b]	complete loss of activity	–	–
COc1cc2c(c(OC)c1OC)C(c1ccccc1F)CC(=O)N2 (centres unmarked) [5c]	complete loss in activity	> 50	–
COc1cc2c(c(OC)c1OC)C(c1cccc(Br)c1)CC(=O)N2 (centres unmarked) [5d]	complete loss in activity	> 50	–
COc1cc2c(c(OC)c1OC)C(c1cc(F)ccc1F)CC(=O)N2 (centres unmarked) [5f]	not active	> 50	–
COc1cc2c(c(OC)c1OC)C(c1cc(C#N)ccc1F)CC(=O)N2 (centres unmarked) [5g]	not active	> 50	–
COc1cc2c(c(OC)c1OC)C(c1cc([N+](=O)[O-])ccc1F)CC(=O)N2 (centres unmarked) [5h]	not active	> 50	–
COc1cc2c(c(OC)c1OC)C(c1cc(C(N)=O)ccc1F)CC(=O)N2 (centres unmarked) [5i]	not active	> 50	–
COc1cc2c(c(OC)c1OC)C(c1cccc(Cl)c1Cl)CC(=O)N2 (centres unmarked) [5j]	inactive	> 50	–
COc1cc2c(c(OC)c1OC)C(c1ccc(Cl)cc1Cl)CC(=O)N2 (centres unmarked) [5k]	inactive	> 50	–
COc1cc2c(c(OC)c1OC)C(c1ccc(F)c(F)c1)CC(=O)N2 (centres unmarked) [5l]	inactive	> 50	–
COc1cc2c(c(OC)c1OC)C(c1ccc(Cl)c(Cl)c1)CC(=O)N2 (centres unmarked) [5m]	inactive	> 50	–
COc1cc2c(c(OC)c1OC)C(c1cc(Br)ccc1F)CC(=O)N2C (centres unmarked) [6a]	inactive	–	–
COc1cc2c(c(OC)c1OC)C(c1cc(Br)ccc1F)C(C)C(=O)N2 (centres unmarked) [6b]	inactive	–	–
COc1cc2c(c(OC)c1OC)C(c1cc(Cl)ccc1F)NC(=O)N2 (centres unmarked) [9a]	improved potency and efficacy; also recorded: very promising activity	–	SMN-luciferase protein expression from the SMN2-luciferase construct ([1]; secondary characterisation): increased SMN-luciferase protein expression; aqueous solubility (in words) [2]: improved aqueous solubility; stability in mouse microsomes (in words) [3]: promising stability; SMN-luciferase protein expression from the SMN1-luciferase construct [4]: increased SMN-luciferase protein expression; amount of exon 7 included transcripts [5]: corresponding increase; amount of total SMN-luciferase reporter transcripts [5]: increased; ability to right themselves [6]: increase in the ability to right themselves
COc1cc2c(c(OC)c1OC)C(c1ccccc1F)N(C)C(=O)N2 (centres unmarked) [9b]	less active; also recorded: partial, but not a complete, loss in activity	10	Emax ([1]; read-out: percent maximum increase in SMN2 expression): 100%
CCCN1C(=O)Nc2cc(OC)c(OC)c(OC)c2C1c1cccc(Cl)c1 (centres unmarked) [9c]	inactive; also recorded: partial, but not a complete, loss in activity	–	–
COc1cc2c(c(OC)c1OC)C(c1cccc(F)c1)NC(=O)N2 (centres unmarked) [9d]	retained some activity	–	–
COc1cc2c(c(OC)c1OC)C(c1ccc(F)cc1)NC(=O)N2 (centres unmarked) [9e]	retained some activity	–	–

Structure (SMILES)	activity in the luciferase reporter assay (in words) [1]	EC50 [1] [µM]	other results
COc1cc2c(c(OC)c1OC)C(c1ccccc1Cl)NC(=O)N2 (centres unmarked) [9f]	–	> 50	–
COc1cc2c(c(OC)c1OC)C(c1ccc(Cl)cc1)NC(=O)N2 (centres unmarked) [9g]	retained some activity	–	–
COc1ccccc1C1NC(=O)Nc2cc(OC)c(OC)c(OC)c21 (centres unmarked) [9h]	–	> 50	–
COc1ccc(C2NC(=O)Nc3cc(OC)c(OC)c(OC)c32)cc1 (centres unmarked) [9j]	–	> 50	–
COc1cc2c(c(OC)c1OC)C(c1cc(-c3ccccc3)ccc1F)NC(=O)N2 (centres unmarked) [9l]	inactive	> 50	–
COc1cc2c(c(OC)c1OC)C(c1cc(C#N)ccc1F)NC(=O)N2 (centres unmarked) [9m]	inactive	> 50	–
COc1cc2c(c(OC)c1OC)C(c1cc(F)ccc1F)NC(=O)N2 (centres unmarked) [9n]	less active	–	–
COc1ccc(F)c(C2NC(=O)Nc3cc(OC)c(OC)c(OC)c32)c1 (centres unmarked) [9o]	inactive	> 50	–
COc1cc2c(c(OC)c1OC)C(c1ccc(Cl)cc1F)NC(=O)N2 (centres unmarked) [9p]	tolerated	–	–
COc1cc(Cl)ccc1C1NC(=O)Nc2cc(OC)c(OC)c(OC)c21 (centres unmarked) [9q]	activity was restored	–	–
COc1ccc(Cl)cc1C1NC(=O)Nc2cc(OC)c(OC)c(OC)c21 (centres unmarked) [9r]	activity was restored	–	–
CC(C)c1cc(C(=O)Nc2ccc(F)c(Cl)c2)no1 [compound 1]	–	–	increase in expression of SMN2 [7]: 2 fold
COc1cc2c(c(OC)c1OC)C(c1cc(Br)ccc1F)CC(=O)N2 (centres unmarked) [compound 2]	–	–	increase in expression of SMN2 [7]: 2 fold
COc1cc2[nH]c(=O)nc(-c3cc(Cl)ccc3F)c2c(OC)c1OC [compound 13]	inactive	–	–
COc1cc2c(c(OC)c1OC)C(c1cc(Cl)ccc1F)=NCC(=O)N2 [compound 14]	retained potency similar to the lead 2, although its efficacy was reduced	–	–
COc1cc2c(c(OC)c1OC)C(c1cc(Cl)ccc1F)OC(=O)N2 (centres unmarked) [compound 16]	encouraging activity	–	–
COc1cc2c(c(OC)c1OC)C(c1cc(Cl)ccc1F)OCC(=O)N2 (centres unmarked) [compound 19]	improved potency and efficacy	–	aqueous solubility (in words) [2]: improved aqueous solubility; stability in mouse microsomes (in words) [3]: poor
COc1cc2c(c(OC)c1OC)C(c1cc(Cl)ccc1F)OCC(=O)N2C (centres unmarked) [compound 21]	not tolerated	–	–
COc1cc2c(c(OC)c1OC)C(C)(c1cc(Cl)ccc1F)OCC(=O)N2 (centres unmarked) [compound 23]	not tolerated	–	–
